# From ChEMBL document CHEMBL5303300, “EUbOPEN Chemogenomics Library - Multiplex” (2023)
# “And” between values parts separate entries of the source, which are not always exact repeats. Equal values may be shown once.
# System: U2OS
# Assay: Multiplex assay against U2OS
# Format: toxicity, cell-based
# Details: human, number of replicates 2
# How it was run: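 Live cells were stained at seeding with Hoechst33342, BioTracker Green Microtubule Cytoskeleton Dye, MitoTracker Red and Annexin V Alexa Fluor 680, then imaged on a CQ1 microscope at 37°C and 5% CO2 after compound addition. CellPathfinder machine-learning gating split cells into Hoechst high-intensity objects or normal cells. Normal cells were split into healthy, pyknosed or fragmented nuclei, and pyknosed cells into mitotic or apoptotic. Tubulin, mitochondrial-mass and membrane-permeability phenotypes are per cents of healthy-nucleus cells.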
# [1] = 12 h, 1 µM, compound concentration 1 uM
# [2] = 12 h, 10 µM, compound concentration 10 uM
# [3] = 24 h, 1 µM, compound concentration 1 uM
# [4] = 24 h, 10 µM, compound concentration 10 uM
# [5] = 48 h, 1 µM, compound concentration 1 uM
# [6] = 48 h, 10 µM, compound concentration 10 uM
smiles,measurement,setting,value
CC(C)S(=O)(=O)c1ccccc1Nc1nc(N[C@@H]2CCCN(CCCCCCCNC(=O)COc3cccc4c3C(=O)N(C3CCC(=O)NC3=O)C4=O)C2)ncc1Cl (stereo partly specified),Population Apoptotic (%),[1],82% and 80%
same,Population Fragmented Nuclei (%),[1],14% and 8%
same,Population Healthy Nuclei (%),[1],43% and 61%
same,Population Hoechst High Intensity Objects (%),[1],0% and 1%
same,Population Membrane Permeable-Phenotype (%),[1],5%
same,Population Mitochondria Different-Phenotype (%),[1],5% and 6%
same,Population Mitotic Cells (%),[1],17% and 19%
same,Population Normal (%),[1],100% and 98%
same,Population Pyknosed Nuclei (%),[1],41% and 30%
same,Population Tubulin-Different-Phenotype (%),[1],66% and 62%
same,Population Apoptotic (%),[2],85% and 81%
same,Population Fragmented Nuclei (%),[2],11% and 7%
same,Population Healthy Nuclei (%),[2],38% and 61%
same,Population Hoechst High Intensity Objects (%),[2],0% and 5%
same,Population Membrane Permeable-Phenotype (%),[2],81% and 57%
same,Population Mitochondria Different-Phenotype (%),[2],62% and 55%
same,Population Mitotic Cells (%),[2],14% and 18%
same,Population Normal (%),[2],100% and 94%
same,Population Pyknosed Nuclei (%),[2],50% and 31%
same,Population Tubulin-Different-Phenotype (%),[2],100% and 96%
same,Population Apoptotic (%),[3],83% and 87%
same,Population Fragmented Nuclei (%),[3],24% and 14%
same,Population Healthy Nuclei (%),[3],22% and 41%
same,Population Hoechst High Intensity Objects (%),[3],0% and 2%
same,Population Membrane Permeable-Phenotype (%),[3],0% and 5%
same,Population Mitochondria Different-Phenotype (%),[3],0% and 6%
same,Population Mitotic Cells (%),[3],16% and 12%
same,Population Normal (%),[3],100% and 97%
same,Population Pyknosed Nuclei (%),[3],53% and 44%
same,Population Tubulin-Different-Phenotype (%),[3],70% and 87%
same,Population Apoptotic (%),[4],93% and 89%
same,Population Fragmented Nuclei (%),[4],21% and 10%
same,Population Healthy Nuclei (%),[4],19% and 31%
same,Population Hoechst High Intensity Objects (%),[4],0% and 8%
same,Population Membrane Permeable-Phenotype (%),[4],0% and 25%
same,Population Mitotic Cells (%),[4],6% and 10%
same,Population Normal (%),[4],100% and 91%
same,Population Pyknosed Nuclei (%),[4],59% and 58%
same,Population Tubulin-Different-Phenotype (%),[4],40% and 55%
same,Population Apoptotic (%),[5],96% and 95%
same,Population Healthy Nuclei (%),[5],22% and 28%
same,Population Hoechst High Intensity Objects (%),[5],2% and 3%
same,Population Mitotic Cells (%),[5],3% and 4%
same,Population Normal (%),[5],97% and 96%
same,Population Pyknosed Nuclei (%),[5],54% and 63%
same,Population Tubulin-Different-Phenotype (%),[5],90% and 85%
same,Population Apoptotic (%),[6],90% and 97%
same,Population Fragmented Nuclei (%),[6],8% and 22%
same,Population Healthy Nuclei (%),[6],12% and 0%
same,Population Hoechst High Intensity Objects (%),[6],9% and 2%
same,Population Mitotic Cells (%),[6],9% and 2%
same,Population Normal (%),[6],90% and 97%
same,Population Pyknosed Nuclei (%),[6],79% and 77%
CC(C)NC(=O)[C@H]1CCC[C@H]1Nc1nc(Nc2ccc(C(=O)N(C)C3CCN(C)CC3)cc2)ncc1Cl,Population Apoptotic (%),[1],75% and 60%
same,Population Fragmented Nuclei (%),[1],17% and 6%
same,Population Healthy Nuclei (%),[1],72% and 81%
same,Population Hoechst High Intensity Objects (%),[1],0%
same,Population Membrane Permeable-Phenotype (%),[1],0% and 2%
same,Population Mitochondria Different-Phenotype (%),[1],0%
same,Population Mitotic Cells (%),[1],25% and 40%
same,Population Normal (%),[1],100% and 99%
same,Population Pyknosed Nuclei (%),[1],10% and 12%
same,Population Tubulin-Different-Phenotype (%),[1],65% and 57%
same,Population Apoptotic (%),[2],100% and 69%
same,Population Healthy Nuclei (%),[2],65% and 73%
same,Population Hoechst High Intensity Objects (%),[2],0%
same,Population Membrane Permeable-Phenotype (%),[2],13% and 18%
same,Population Mitochondria Different-Phenotype (%),[2],0% and 15%
same,Population Normal (%),[2],100%
same,Population Pyknosed Nuclei (%),[2],8% and 20%
same,Population Tubulin-Different-Phenotype (%),[2],40% and 36%
same,Population Apoptotic (%),[3],42% and 87%
same,Population Fragmented Nuclei (%),[3],8% and 3%
same,Population Healthy Nuclei (%),[3],70% and 83%
same,Population Hoechst High Intensity Objects (%),[3],0%
same,Population Membrane Permeable-Phenotype (%),[3],4% and 1%
same,Population Mitochondria Different-Phenotype (%),[3],0%
same,Population Normal (%),[3],100%
same,Population Pyknosed Nuclei (%),[3],20% and 12%
same,Population Tubulin-Different-Phenotype (%),[3],58% and 61%
same,Population Apoptotic (%),[4],75% and 82%
same,Population Healthy Nuclei (%),[4],43% and 65%
same,Population Hoechst High Intensity Objects (%),[4],0%
same,Population Membrane Permeable-Phenotype (%),[4],15% and 13%
same,Population Mitochondria Different-Phenotype (%),[4],46% and 31%
same,Population Mitotic Cells (%),[4],25% and 17%
same,Population Normal (%),[4],100%
same,Population Pyknosed Nuclei (%),[4],13% and 28%
same,Population Tubulin-Different-Phenotype (%),[4],53% and 45%
same,Population Apoptotic (%),[5],72% and 90%
same,Population Fragmented Nuclei (%),[5],10% and 18%
same,Population Healthy Nuclei (%),[5],64% and 58%
same,Population Hoechst High Intensity Objects (%),[5],0%
same,Population Membrane Permeable-Phenotype (%),[5],5% and 0%
same,Population Mitochondria Different-Phenotype (%),[5],0%
same,Population Mitotic Cells (%),[5],27% and 10%
same,Population Normal (%),[5],99% and 100%
same,Population Pyknosed Nuclei (%),[5],24% and 23%
same,Population Tubulin-Different-Phenotype (%),[5],68% and 48%
same,Population Apoptotic (%),[6],90% and 89%
same,Population Hoechst High Intensity Objects (%),[6],0%
same,Population Membrane Permeable-Phenotype (%),[6],0% and 25%
same,Population Mitotic Cells (%),[6],10%
same,Population Normal (%),[6],100% and 99%
same,Population Pyknosed Nuclei (%),[6],38% and 51%
same,Population Tubulin-Different-Phenotype (%),[6],50% and 52%
CCN(CC)C/C=C/C(=O)Nc1cc2c(Nc3ccc(F)c(Cl)c3)ncnc2cc1OCC1CC1,Population Apoptotic (%),[1],100% and 80%
same,Population Healthy Nuclei (%),[1],61% and 76%
same,Population Hoechst High Intensity Objects (%),[1],0%
same,Population Membrane Permeable-Phenotype (%),[1],4% and 13%
same,Population Mitochondria Different-Phenotype (%),[1],29% and 21%
same,Population Mitotic Cells (%),[1],0% and 20%
same,Population Normal (%),[1],100%
same,Population Pyknosed Nuclei (%),[1],17% and 16%
same,Population Tubulin-Different-Phenotype (%),[1],58% and 49%
same,Population Apoptotic (%),[2],80% and 91%
same,Population Fragmented Nuclei (%),[2],27% and 10%
same,Population Healthy Nuclei (%),[2],25% and 48%
same,Population Hoechst High Intensity Objects (%),[2],0% and 1%
same,Population Membrane Permeable-Phenotype (%),[2],45% and 31%
same,Population Mitochondria Different-Phenotype (%),[2],45% and 57%
same,Population Mitotic Cells (%),[2],20% and 8%
same,Population Normal (%),[2],100% and 98%
same,Population Pyknosed Nuclei (%),[2],46% and 40%
same,Population Tubulin-Different-Phenotype (%),[2],90% and 95%
same,Population Apoptotic (%),[3],88% and 82%
same,Population Healthy Nuclei (%),[3],58% and 73%
same,Population Hoechst High Intensity Objects (%),[3],0%
same,Population Membrane Permeable-Phenotype (%),[3],10% and 15%
same,Population Mitochondria Different-Phenotype (%),[3],44% and 39%
same,Population Mitotic Cells (%),[3],11% and 17%
same,Population Normal (%),[3],100% and 99%
same,Population Pyknosed Nuclei (%),[3],18% and 23%
same,Population Tubulin-Different-Phenotype (%),[3],51% and 48%
same,Population Apoptotic (%),[4],93%
same,Population Healthy Nuclei (%),[4],11% and 1%
same,Population Hoechst High Intensity Objects (%),[4],1%
same,Population Mitotic Cells (%),[4],6%
same,Population Normal (%),[4],98%
same,Population Pyknosed Nuclei (%),[4],78% and 56%
same,Population Tubulin-Different-Phenotype (%),[4],93% and 100%
same,Total Cell Count,[4],133 and 52
same,Population Apoptotic (%),[5],84% and 98%
same,Population Healthy Nuclei (%),[5],52% and 71%
same,Population Hoechst High Intensity Objects (%),[5],1% and 0%
same,Population Membrane Permeable-Phenotype (%),[5],10% and 12%
same,Population Mitochondria Different-Phenotype (%),[5],34% and 30%
same,Population Normal (%),[5],98% and 100%
same,Population Pyknosed Nuclei (%),[5],23% and 22%
same,Population Tubulin-Different-Phenotype (%),[5],37% and 42%
same,Population Apoptotic (%),[6],100% and 98%
same,Population Healthy Nuclei (%),[6],1% and 7%
same,Population Hoechst High Intensity Objects (%),[6],0%
same,Population Membrane Permeable-Phenotype (%),[6],100% and 88%
same,Population Mitochondria Different-Phenotype (%),[6],100% and 88%
same,Population Mitotic Cells (%),[6],0% and 1%
same,Population Normal (%),[6],100% and 99%
same,Population Pyknosed Nuclei (%),[6],46% and 87%
same,Population Tubulin-Different-Phenotype (%),[6],100%
same,Total Cell Count,[6],56 and 120
COC(=O)Nc1nc2c(s1)-c1c(c(-c3cccnc3)nn1-c1ccc(C3(N(C)C)CC3)cc1)CC2.Cl.Cl,Population Apoptotic (%),[1],100% and 85%
same,Population Healthy Nuclei (%),[1],44% and 73%
same,Population Hoechst High Intensity Objects (%),[1],0%
same,Population Mitochondria Different-Phenotype (%),[1],3% and 12%
same,Population Mitotic Cells (%),[1],0% and 14%
same,Population Normal (%),[1],100% and 99%
same,Population Pyknosed Nuclei (%),[1],4% and 13%
same,Population Tubulin-Different-Phenotype (%),[1],51% and 39%
same,Population Apoptotic (%),[2],58% and 63%
same,Population Fragmented Nuclei (%),[2],96% and 73%
same,Population Hoechst High Intensity Objects (%),[2],0%
same,Population Membrane Permeable-Phenotype (%),[2],28% and 26%
same,Population Mitochondria Different-Phenotype (%),[2],7% and 15%
same,Population Mitotic Cells (%),[2],41% and 36%
same,Population Normal (%),[2],100% and 99%
same,Population Pyknosed Nuclei (%),[2],1% and 6%
same,Population Tubulin-Different-Phenotype (%),[2],32% and 49%
same,Total Cell Count,[2],1083 and 863
same,Population Apoptotic (%),[3],83% and 77%
same,Population Healthy Nuclei (%),[3],31% and 74%
same,Population Hoechst High Intensity Objects (%),[3],0% and 1%
same,Population Membrane Permeable-Phenotype (%),[3],5%
same,Population Mitochondria Different-Phenotype (%),[3],0% and 16%
same,Population Mitotic Cells (%),[3],16% and 22%
same,Population Normal (%),[3],100% and 98%
same,Population Pyknosed Nuclei (%),[3],9% and 17%
same,Population Tubulin-Different-Phenotype (%),[3],55% and 39%
same,Population Apoptotic (%),[4],75% and 71%
same,Population Fragmented Nuclei (%),[4],96% and 74%
same,Population Hoechst High Intensity Objects (%),[4],0%
same,Population Membrane Permeable-Phenotype (%),[4],25% and 13%
same,Population Mitochondria Different-Phenotype (%),[4],21% and 20%
same,Population Mitotic Cells (%),[4],25% and 28%
same,Population Normal (%),[4],99%
same,Population Pyknosed Nuclei (%),[4],1% and 8%
same,Population Tubulin-Different-Phenotype (%),[4],40% and 45%
same,Total Cell Count,[4],1253 and 958
same,Population Apoptotic (%),[5],85% and 76%
same,Population Healthy Nuclei (%),[5],31% and 63%
same,Population Hoechst High Intensity Objects (%),[5],0%
same,Population Membrane Permeable-Phenotype (%),[5],19% and 10%
same,Population Mitochondria Different-Phenotype (%),[5],9% and 14%
same,Population Mitotic Cells (%),[5],14% and 23%
same,Population Normal (%),[5],100% and 99%
same,Population Pyknosed Nuclei (%),[5],10% and 28%
same,Population Tubulin-Different-Phenotype (%),[5],66% and 45%
same,Population Apoptotic (%),[6],66% and 70%
same,Population Fragmented Nuclei (%),[6],95% and 76%
same,Population Hoechst High Intensity Objects (%),[6],0%
same,Population Membrane Permeable-Phenotype (%),[6],13% and 23%
same,Population Mitochondria Different-Phenotype (%),[6],13% and 26%
same,Population Mitotic Cells (%),[6],33% and 30%
same,Population Normal (%),[6],100% and 99%
same,Population Pyknosed Nuclei (%),[6],2% and 10%
same,Population Tubulin-Different-Phenotype (%),[6],50% and 51%
same,Total Cell Count,[6],1346 and 1010
